Data set [1] has as its target T1, Metabotropic glutamate receptor 5 (Rattus norvegicus, UniProt P31424). Description: Antagonist activity at rat mGluR5 expressed in human HEK-293 cells assessed as inhibition of glutamate-induced intracellular calcium mobilization. The class given is functional, cell-based, HEK293.
Data set [2] deals with T1, Metabotropic glutamate receptor 5. Put plainly: Displacement of [3H]methoxy-PEPY from rat mGluR5 expressed in human HEK-293 cells by liquid scintillation counting. The class given is cell-based, HEK293. The method, boiled down:
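Membranes from stable rat mGluR5-HEK293A cells (10 µg/well) incubated with 2 nM [3H]methoxy-PEPY in 50 mM Tris/0.9% NaCl, pH 7.4, with or without compound, 1 h at room temperature with shaking. Filtered on GF/B, washed three times, counted by liquid scintillation. Ki derived from fitted IC50; three experiments in duplicate.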

Data set [3] is described as follows: Octanol-phosphate buffer partition coefficient, log D of the compound at pH 7.4. The class given is physicochemical. In outline: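 Log D measured as partition of the [123I]-labelled compound between octanol and phosphate buffer pH 7.4.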
The next data set has as its system Rattus norvegicus. Put plainly: Analgesic activity in ip dosed rat post-operative pain model. The class given is functional.

T1 sequence (P31424 whole entry): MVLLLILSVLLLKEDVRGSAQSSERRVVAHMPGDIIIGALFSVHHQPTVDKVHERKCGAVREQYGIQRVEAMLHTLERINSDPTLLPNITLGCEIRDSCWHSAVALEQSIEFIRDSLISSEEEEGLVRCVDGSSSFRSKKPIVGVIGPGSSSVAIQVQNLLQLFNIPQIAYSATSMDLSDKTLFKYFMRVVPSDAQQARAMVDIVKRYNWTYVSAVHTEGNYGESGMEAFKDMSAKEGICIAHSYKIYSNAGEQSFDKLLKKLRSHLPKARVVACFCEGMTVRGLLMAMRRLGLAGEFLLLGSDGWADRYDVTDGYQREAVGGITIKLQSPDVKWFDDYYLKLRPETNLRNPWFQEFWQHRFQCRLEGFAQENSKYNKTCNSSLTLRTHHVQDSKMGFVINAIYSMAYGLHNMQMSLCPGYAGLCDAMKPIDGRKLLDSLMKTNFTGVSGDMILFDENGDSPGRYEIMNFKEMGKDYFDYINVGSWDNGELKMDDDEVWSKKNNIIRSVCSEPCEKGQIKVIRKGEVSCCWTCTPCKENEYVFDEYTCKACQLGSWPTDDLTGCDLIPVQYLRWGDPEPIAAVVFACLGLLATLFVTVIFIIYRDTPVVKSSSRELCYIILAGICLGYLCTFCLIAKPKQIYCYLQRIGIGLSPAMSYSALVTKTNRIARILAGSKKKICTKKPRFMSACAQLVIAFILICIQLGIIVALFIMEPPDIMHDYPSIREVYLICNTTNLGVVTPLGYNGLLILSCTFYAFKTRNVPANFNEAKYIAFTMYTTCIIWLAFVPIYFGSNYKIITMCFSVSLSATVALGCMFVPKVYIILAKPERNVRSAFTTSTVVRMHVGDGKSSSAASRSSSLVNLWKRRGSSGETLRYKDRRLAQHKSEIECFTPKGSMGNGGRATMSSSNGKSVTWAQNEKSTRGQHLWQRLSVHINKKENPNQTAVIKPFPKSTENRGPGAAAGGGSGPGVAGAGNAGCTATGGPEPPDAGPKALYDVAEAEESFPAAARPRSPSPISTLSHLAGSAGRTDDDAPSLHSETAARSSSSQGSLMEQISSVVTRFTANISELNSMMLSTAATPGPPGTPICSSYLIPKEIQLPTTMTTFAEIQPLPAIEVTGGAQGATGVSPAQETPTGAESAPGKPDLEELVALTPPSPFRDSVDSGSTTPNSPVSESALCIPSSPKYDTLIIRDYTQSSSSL

Broadly, the IC50 is the concentration that inhibits the measured activity by half. The term Ki denotes a dissociation constant, usually derived from enzyme kinetics or from competition with a known ligand. Low values mean higher affinity, high ones lower affinity. On to `Cc1nc(C#Cc2cc(C#N)cc([N+](=O)[O-])c2)cs1`, for which the IC50 in data set [1] is 2.63 nM. In addition, the Ki in data set [2] worked out at 0.36 nM.
As for `Cc1nc(C#Cc2cc(Br)cc([N+](=O)[O-])c2)cs1`, the IC50 in data set [1] worked out at 0.73 nM. Further, the affinity in data set [2], expressed as Ki, was 0.93 nM.
`N#Cc1cc(I)cc(C#Cc2ccccn2)c1`: the IC50 in data set [1] stood at 0.66 nM.
For the compound `Cc1nc(C#Cc2cc(Cl)cc(C#N)c2)cs1`, the IC50 in data set [1] came to 1.61 nM. In data set [2], the Ki stood at 0.127 nM.
Take `Cc1nc(C#Cc2cc(Br)cc(C#N)c2)cs1`: the IC50 in data set [1] came to 1.06 nM. In addition, affinity in data set [2] was put at a Ki of 0.106 nM.
Turning to `Cc1nc(C#Cc2cc(I)cc(C#N)c2)cs1`, the IC50 in data set [1] worked out at 1.05 nM. This compound returned a Ki in data set [2] of 2.14 nM.
With `Cc1nc(C#Cc2cc(F)cc([N+](=O)[O-])c2)cs1`, the IC50 in data set [1] came out at 0.61 nM. In data set [2], this compound came in with a Ki of 0.3 nM.
As to `Cc1nc(C#Cc2cc(I)cc([N+](=O)[O-])c2)cs1`, the IC50 in data set [1] worked out at 1.75 nM. Also, in data set [2], affinity was put at a Ki of 1.84 nM.
On to `Cc1nc(C#Cc2cc(F)cc(Br)c2)cs1`, for which the IC50 in data set [1] stood at 1.11 nM. The compound further showed a Ki in data set [2] of 1.06 nM.
Take `Cc1nc(C#Cc2cc(Br)cc(Br)c2)cs1`: the IC50 in data set [1] was determined as 1.45 nM. Further, affinity in data set [2] was put at a Ki of 0.69 nM.
Turning to `Cc1cccc(C#Cc2cc(C#N)cc([N+](=O)[O-])c2)n1`, the IC50 in data set [1] worked out at 3.68 nM.
With `Cc1cccc(C#Cc2cc(Br)cc([N+](=O)[O-])c2)n1`, the IC50 in data set [1] turned out to be 0.63 nM.
For the compound `Cc1cccc(C#Cc2cc(Cl)cc(C#N)c2)n1`, in data set [1], the IC50 was 1.22 nM.
For `Cc1cccc(C#Cc2cc(F)cc(C#N)c2)n1`, the IC50 in data set [1] stood at 1.22 nM.
The same measure, in the same setting: the result for `Cc1cccc(C#Cc2cc(I)cc(C#N)c2)n1` reads 0.71 nM.
For the compound `Cc1ccc(C#Cc2cc(C#N)cc([N+](=O)[O-])c2)nc1`, the IC50 in data set [1] was found to be 2.64 nM.
The same measure, in the same setting: the result for `Cc1ccc(C#Cc2cc(Br)cc([N+](=O)[O-])c2)nc1` reads 7.36 nM; that for `Cc1ccc(C#Cc2cc(Cl)cc(C#N)c2)nc1`, 1.22 nM.
Consider `Cc1ccc(C#Cc2cc(F)cc(C#N)c2)nc1`, for which the IC50 in data set [1] was 0.32 nM.
On the same count and under the same terms, the result for `Cc1ccc(C#Cc2cc(Br)cc(C#N)c2)nc1` reads 1.02 nM; that for `N#Cc1cc(C#Cc2ccccn2)cc([N+](=O)[O-])c1`, 1.32 nM; that for `O=[N+]([O-])c1cc(Br)cc(C#Cc2ccccn2)c1`, 0.39 nM.
With `N#Cc1cc(Cl)cc(C#Cc2ccccn2)c1`, in data set [1], the IC50 turned out to be 1.03 nM.
On to `O=[N+]([O-])c1cc(F)cc(C#Cc2ccccn2)c1`, for which, in data set [1], the IC50 is 0.66 nM.
On to `O=[N+]([O-])c1cc(I)cc(C#Cc2ccccn2)c1`, for which, in data set [1], the IC50 is 2.09 nM.
What is called logD is the decadic logarithm of the distribution of all forms, ionised or not, between an organic phase and buffer at a given pH. The low end stands for lower lipophilicity, the high end for higher lipophilicity. As to `Cc1cccc(C#Cc2cc([123I])cc(C#N)c2)n1`, the logD in data set [3] was found to be 2.3.
On to `Cc1nc(C#Cc2cc(F)cc(C#N)c2)cs1`, for which the IC50 in data set [1] was determined as 1.89 nM. Further, the Ki in data set [2] was determined as 0.36 nM.
For orientation: ED50 means the midpoint of the dose-response relation. A high value points to a need for a large dose. In the case of `Cc1cccc(C#Cc2ccccc2)n1`, the ED50 in the data set on Rattus norvegicus came to 15 mg/kg.
